Laboratory results as given in ChEMBL document CHEMBL1629527, “In vitro antifungal activities of bis(alkylpyridinium)alkane compounds against pathogenic yeasts and molds” (Antimicrob Agents Chemother, 2010).

How the values were obtained:
Rhizopus arrhizus = experiment: Antifungal activity against Rhizopus oryzae 05-203111 after 24 to 72 hrs by broth microdilution method; assay type: functional
Procedure, shortened: (§1)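 Mold isolates subcultured on potato dextrose agar, then tested by CLSI M38-A2 broth microdilution in RPMI 1640 (L-glutamine, no bicarbonate) buffered to pH 7.0 with 0.165 M MOPS. Compounds were dissolved in water and tested at a final 0.175–87.5 μM. Plates were incubated at 35°C. MIC was read visually as the lowest concentration giving 100% inhibition versus the growth control. Each isolate was run in duplicate in two independent experiments.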

Aspergillus fumigatus = experiment: Antifungal activity against Aspergillus fumigatus 05-203114 after 24 to 72 hrs by broth microdilution method; assay type: functional
Procedure, shortened: (§2)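 Broth microdilution MIC per CLSI M27-A3 (yeasts) or M38-A2 (molds). RPMI 1640 with L-glutamine, without bicarbonate, buffered to pH 7.0 with 0.165 M MOPS. Final test range for the compounds was 0.175–87.5 μM. Incubation at 35°C with visual reading at 24–72 h. MIC was the lowest concentration giving 100% inhibition versus the growth control (azoles 50% or 100%, by organism). Each isolate was run in duplicate in two independent experiments.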

Candida dubliniensis = experiment: Antifungal activity against Candida dubliniensis after 24 to 72 hrs by broth microdilution method; assay type: functional; procedure, shortened: as §2
Scedosporium apiospermum = experiment: Antifungal activity against Scedosporium apiospermum 05-203100 after 24 to 72 hrs by broth microdilution method; assay type: functional; procedure, shortened: as §1
[1] = tested on: Cryptococcus gattii species complex; experiment: Antifungal activity against Cryptococcus gattii 05-200122 after 24 to 72 hrs by broth microdilution method; assay type: functional, Cryptococcus bacillisporus; procedure, shortened: as §2
Nakaseomyces glabratus [2] = experiment: Antifungal activity against Candida glabrata after 48 to 72 hrs; assay type: functional
Procedure, shortened: (§3)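 MFC: after the MIC read, 30-μl aliquots from each well without visible growth were plated onto Sabouraud dextrose agar and incubated at 35°C. Reading was at 48–72 h for yeasts and up to 7 days for molds. MFC was the lowest concentration with no colonies.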

Lichtheimia corymbifera = experiment: Antifungal activity against Absidia corymbifera 04-200170 after 24 to 72 hrs by broth microdilution method; assay type: functional; procedure, shortened: as §2
Candida parapsilosis [3] = experiment: Antifungal activity against Candida parapsilosis after 48 to 72 hrs; assay type: functional; procedure, shortened: as §3
Aspergillus flavus [4] = experiment: Antifungal activity against Aspergillus flavus ATCC 204304 after 24 to 72 hrs by broth microdilution method; assay type: functional; procedure, shortened: as §2
Candida albicans [5] = experiment: Antifungal activity against Candida albicans after 24 to 72 hrs by broth microdilution method; assay type: functional
Procedure, shortened: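 CLSI M27-A3 broth microdilution for yeasts in RPMI 1640 with L-glutamine and no bicarbonate, buffered with 0.165 M MOPS to pH 7.0. Compounds were dissolved in water and tested at 0.175–87.5 μM final, 35°C. MIC was read visually at 24–72 h as 100% inhibition versus growth control. For MFC, 30 μl from clear wells went onto SDA at 35°C for 48–72 h, reading the lowest concentration without colonies. Duplicates, two independent runs.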

Nakaseomyces glabratus [6] = experiment: Antifungal activity against Candida glabrata 04-202345 after 24 to 72 hrs by broth microdilution method; assay type: functional; procedure, shortened: as §2
Candida tropicalis [7] = experiment: Antifungal activity against Candida tropicalis after 48 to 72 hrs; assay type: functional; procedure, shortened: as §3
Pichia kudriavzevii [8] = experiment: Antifungal activity against Candida krusei 04-202328 after 24 to 72 hrs by broth microdilution method; assay type: functional; procedure, shortened: as §2
Pichia kudriavzevii [9] = experiment: Antifungal activity against Candida krusei after 48 to 72 hrs; assay type: functional; procedure, shortened: as §3
Candida tropicalis [10] = experiment: Antifungal activity against Candida tropicalis 04-202361 after 24 to 72 hrs by broth microdilution method; assay type: functional; procedure, shortened: as §2
Aspergillus flavus [11] = experiment: Antifungal activity against Aspergillus flavus ATCC 204304 after 48 to 72 hrs; assay type: functional; procedure, shortened: as §3
Pichia kudriavzevii [12] = experiment: Antifungal activity against Candida krusei after 24 to 72 hrs by broth microdilution method; assay type: functional; procedure, shortened: as §2
Candida albicans [13] = experiment: Antifungal activity against Candida albicans ATCC 10231 after 24 to 72 hrs by broth microdilution method; assay type: functional; procedure, shortened: as §2
[14] = Antifungal activity against Paecilomyces lilacinus 05-200601 after 24 to 72 hrs by broth microdilution method; assay type: functional; details: Purpureocillium lilacinum; procedure, shortened: as §1
Candida parapsilosis [15] = experiment: Antifungal activity against Candida parapsilosis 04-202398 after 24 to 72 hrs by broth microdilution method; assay type: functional; details: Lodderomyces parapsilosis; procedure, shortened: as §2
[16] = tested on: Cryptococcus gattii species complex; experiment: Antifungal activity against Cryptococcus gattii after 48 to 72 hrs; assay type: functional, Cryptococcus bacillisporus; procedure, shortened: as §3
Candida tropicalis [17] = experiment: Antifungal activity against Candida tropicalis after 24 to 72 hrs by broth microdilution method; assay type: functional; procedure, shortened: as §2
Exophiala spinifera = experiment: Antifungal activity against Exophiala spinifera 03-200803 after 24 to 72 hrs by broth microdilution method; assay type: functional; procedure, shortened: as §1
Fusarium solani = experiment: Antifungal activity against Fusarium solani 04-203102 after 24 to 72 hrs by broth microdilution method; assay type: functional; procedure, shortened: as §1
[18] = tested on: Meyerozyma guilliermondii; experiment: Antifungal activity against Candida guilliermondii after 24 to 72 hrs by broth microdilution method; assay type: functional; procedure, shortened: as §2
Cryptococcus neoformans [19] = experiment: Antifungal activity against Cryptococcus neoformans ATCC 90112 after 24 to 72 hrs by broth microdilution method; assay type: functional; procedure, shortened: as §2
Candida parapsilosis [20] = experiment: Antifungal activity against Candida parapsilosis ATCC 22019 after 24 to 72 hrs by broth microdilution method; assay type: functional; details: Lodderomyces parapsilosis; procedure, shortened: as §2
Aspergillus flavus [21] = experiment: Antifungal activity against Aspergillus flavus 05-203758 after 24 to 72 hrs by broth microdilution method; assay type: functional; procedure, shortened: as §2
[22] = tested on: Cryptococcus gattii species complex; experiment: Antifungal activity against Cryptococcus gattii after 24 to 72 hrs by broth microdilution method; assay type: functional, Cryptococcus bacillisporus; procedure, shortened: as §2
Candida parapsilosis [23] = experiment: Antifungal activity against Candida parapsilosis after 24 to 72 hrs by broth microdilution method; assay type: functional; details: Lodderomyces parapsilosis; procedure, shortened: as §2
Aspergillus terreus = experiment: Antifungal activity against Aspergillus terreus 05-202844 after 24 to 72 hrs by broth microdilution method; assay type: functional; procedure, shortened: as §2
Cryptococcus neoformans [24] = experiment: Antifungal activity against Cryptococcus neoformans after 24 to 72 hrs by broth microdilution method; assay type: functional; procedure, shortened: as §2
Nakaseomyces glabratus [25] = experiment: Antifungal activity against Candida glabrata after 24 to 72 hrs by broth microdilution method; assay type: functional; procedure, shortened: as §2
Cryptococcus neoformans [26] = experiment: Antifungal activity against Cryptococcus neoformans 05-202523 after 48 to 72 hrs; assay type: functional; procedure, shortened: as §3
Cryptococcus neoformans [27] = experiment: Antifungal activity against Cryptococcus neoformans 05-202523 after 24 to 72 hrs by broth microdilution method; assay type: functional; procedure, shortened: as §2

CCCCCc1cc[n+](CCCCCCCCCCCC[n+]2ccc(CCCCC)c(C)c2)cc1C.[Cl-].[Cl-]
MIC (Rhizopus arrhizus): 1.58 µg/mL
MIC (Aspergillus fumigatus): 25.3 µg/mL
MIC (Candida dubliniensis): 0.908 µg/mL
MIC50 (Candida dubliniensis): 0.79 µg/mL
MIC90 (Candida dubliniensis): 0.79 µg/mL
MIC (Scedosporium apiospermum): 6.3 µg/mL
MIC [1]: 0.79 µg/mL
MFC50 (Nakaseomyces glabratus [2]): 0.79 µg/mL
MFC90 (Nakaseomyces glabratus [2]): 1.56 µg/mL
MFC (Nakaseomyces glabratus [2]; Nakaseomyces glabratus): 0.39 µg/mL
MIC (Lichtheimia corymbifera): 50.7 µg/mL
MFC50 (Candida parapsilosis [3]): 49.5 µg/mL
MFC90 (Candida parapsilosis [3]): 49.5 µg/mL
MFC (Candida parapsilosis [3]; Lodderomyces parapsilosis): 49.5 µg/mL
MIC (Aspergillus flavus [4]): 12.7 µg/mL
MIC (Candida albicans [5]): 1.36 µg/mL
MIC50 (Candida albicans [5]): 1.56 µg/mL
MIC90 (Candida albicans [5]): 1.56 µg/mL
MIC (Nakaseomyces glabratus [6]): 0.79 µg/mL
MFC50 (Candida tropicalis [7]): 0.79 µg/mL
MFC90 (Candida tropicalis [7]): 1.56 µg/mL
MFC (Candida tropicalis [7]; Candida tropicalis): 0.39 µg/mL
MIC (Pichia kudriavzevii [8]): 6.3 µg/mL
MFC50 (Pichia kudriavzevii [9]): 6.22 µg/mL
MFC90 (Pichia kudriavzevii [9]): 6.22 µg/mL
MFC (Pichia kudriavzevii [9]; Pichia kudriavzevii): 0.79 µg/mL
MIC (Candida tropicalis [10]): 0.79 µg/mL
MFC (Aspergillus flavus [11]): 25.3 µg/mL
MIC (Pichia kudriavzevii [12]): 3.12 µg/mL
MIC50 (Pichia kudriavzevii [12]): 3.11 µg/mL
MIC90 (Pichia kudriavzevii [12]): 6.22 µg/mL
MIC (Candida albicans [13]): 1.58 µg/mL
MIC [14]: > 50.7 µg/mL
MIC (Candida parapsilosis [15]): 25.3 µg/mL
MFC50 [16]: 0.79 µg/mL
MFC90 [16]: 0.79 µg/mL
MFC ([16]; Cryptococcus gattii species complex): 0.79 µg/mL
MIC (Candida tropicalis [17]): 0.79 µg/mL
MIC50 (Candida tropicalis [17]): 0.79 µg/mL
MIC90 (Candida tropicalis [17]): 0.79 µg/mL
MIC (Exophiala spinifera): 0.79 µg/mL
MIC (Fusarium solani): 12.7 µg/mL
MIC [18]: 0.903 µg/mL
MIC50 [18]: 0.79 µg/mL
MIC90 [18]: 1.56 µg/mL
MIC (Cryptococcus neoformans [19]): 0.79 µg/mL
MIC (Candida parapsilosis [20]): 0.79 µg/mL
MIC (Aspergillus flavus [21]): 25.3 µg/mL
MIC [22]: 0.79 µg/mL
MIC50 [22]: 0.79 µg/mL
MIC90 [22]: 0.79 µg/mL
MIC (Candida parapsilosis [23]): 30.6 µg/mL
MIC50 (Candida parapsilosis [23]): 24.9 µg/mL
MIC90 (Candida parapsilosis [23]): 49.5 µg/mL
MIC (Aspergillus terreus): 0.7 µg/mL
MIC (Cryptococcus neoformans [24]): 1.28 µg/mL
MIC50 (Cryptococcus neoformans [24]): 0.79 µg/mL
MIC90 (Cryptococcus neoformans [24]): 3.11 µg/mL
MIC (Nakaseomyces glabratus [25]): 0.642 µg/mL
MIC50 (Nakaseomyces glabratus [25]): 0.79 µg/mL
MIC90 (Nakaseomyces glabratus [25]): 0.79 µg/mL
MFC (Cryptococcus neoformans [26]): 25.3 µg/mL
MIC (Cryptococcus neoformans [27]): 12.7 µg/mL
